Experimental data collected from several papers.
Protocols differ between the studies behind these lines.
Target: Dual specificity mitogen-activated protein kinase kinase 3 (MAP2K3, Homo sapiens, UniProt P46734)
One construct used (P46734 1-347): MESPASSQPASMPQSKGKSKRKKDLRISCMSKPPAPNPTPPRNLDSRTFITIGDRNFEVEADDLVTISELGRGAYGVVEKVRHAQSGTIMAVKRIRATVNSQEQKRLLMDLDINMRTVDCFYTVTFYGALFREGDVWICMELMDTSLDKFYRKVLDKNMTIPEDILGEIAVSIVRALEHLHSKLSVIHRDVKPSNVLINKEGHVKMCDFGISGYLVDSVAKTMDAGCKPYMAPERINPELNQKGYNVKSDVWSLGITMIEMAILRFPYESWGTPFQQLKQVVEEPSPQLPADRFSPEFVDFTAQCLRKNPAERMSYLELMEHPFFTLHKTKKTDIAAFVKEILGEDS

With `F[C@@H]1CCN(c2nccc(-c3cnn4ncccc34)n2)C1` the remaining binding was 83% (binding; 1 µM).
With `COc1ncc2cc3ccccc3nc2c1C#N` the remaining binding was 74% (cell-free assay, competition with immobilised ligand; 5 µM).
For `CN(C)c1ncnc(-c2ccc3nc(Nc4cc(CN5CCN(C(=O)CC(F)(F)F)CC5)ccn4)[nH]c3c2)c1Cl`, the remaining binding was 73% (cell-free assay, competition with immobilised ligand; 1 µM).
With `CN(c1nccc(-c2cnn3ncccc23)n1)C1CC1` the remaining binding was 93% (binding; 1 µM).
With `Nc1ncc2c(n1)-c1c([nH]c3ccc(C#CC4CC4)cc13)CCCC2` the remaining binding was 93% (binding, competition with immobilised ligand; 1 µM).
The remaining binding of `CN(C)C(=O)Cn1cc(-c2nc([C@@](C)(c3ccc(-c4cnc(N)nc4)cc3)C3CC3)no2)cn1` is reported as 83% (cell-free assay, competition with immobilised ligand; 1 µM).
For `O=C(c1ccc(Nc2ncc(Cl)c(-c3ccc(Cl)s3)n2)cc1)N1CCC(N2CCCC2)CC1`, the remaining binding was 15% (binding, competition with immobilised ligand; 1 µM).
The remaining binding of `N[C@H]1CCN(c2nccc(-c3cnn4ncccc34)n2)C1` is reported as 67% (binding; 1 µM).
`FC(F)(F)Oc1cccc(-c2cnc3ccc(-c4ccncc4)nn23)c1` gave a remaining binding of 35% (cell-free assay, competition with immobilised ligand; 5 µM).
`Cn1nc(C(F)(F)F)cc1-c1cnc(N2CCc3cc(S(=O)(=O)Nc4c(F)cc(Cl)cc4F)cc(N4CCCC4=O)c32)nc1` gave a remaining binding of 82% (cell-free assay, competition with immobilised ligand; 1 µM).
With `CCN1CCN(Cc2ccc(C(=O)Nc3ccc(C)c(Oc4ccc5c(c4)CC(=O)N5)c3)cc2C(F)(F)F)CC1` the remaining binding was 100% (binding, competition with immobilised ligand; 1 µM).
`O=C(NCCCN1CCOCC1)c1ccc(Nc2nccc(-c3cc4ccccc4s3)n2)cc1` gave a remaining binding of 47% (binding, competition with immobilised ligand; 1 µM).
For `O=C(NCc1ncc(C(F)(F)F)cc1Cl)c1ccc2c(c1)C1(CCS(=O)(=O)CC1)[C@@H](C1CC1)N2S(=O)(=O)c1ccc(F)cc1`, the remaining binding was 73% (cell-free assay, competition with immobilised ligand; 1 µM).
The remaining binding of `O=C(NCC1CCOCC1)c1n[nH]cc1NC(=O)c1c(F)cccc1F` is reported as 64% (binding, competition with immobilised ligand; 1 µM).
`CNC(=O)[C@@H]1CC[C@@H](n2c(-c3ccc4cnccc4c3)nc3ccc(C(=O)NCc4cccc(C(N)=O)c4)cc32)C1` gave a remaining binding of 98% (binding, competition with immobilised ligand; 1 µM).
`CO[C@@H](C)c1c(Nc2ccc([C@@H](N(C)C(=O)C3CCS(=O)(=O)CC3)C(F)(F)F)cc2)cnc2cc(Cl)nn12` gave a remaining binding of 90% (cell-free assay, competition with immobilised ligand; 1 µM).
`CC1CCCN1c1nccc(-c2cnn3ncccc23)n1` (stereo not shown) has a remaining binding of 84% (binding; 1 µM).
`COc1cnc(Nc2cccc(S(N)(=O)=O)c2)nc1N1CCN(c2ccccc2)CC1` gave a remaining binding of 79% (binding, competition with immobilised ligand; 1 µM).
The remaining binding of `CN(C)c1ncc(F)c(-c2cnn3ncccc23)n1` is reported as 78% (binding; 1 µM).
With `O=C(c1ccc(Nc2ncc(Cl)c(-c3cc4ccccc4s3)n2)cc1)N1CCC(N2CCCC2)CC1` the remaining binding was 43% (binding, competition with immobilised ligand; 1 µM).
For `N#CC1(c2ccccn2)CCN(Cc2cc(C(=O)N3CCCC3)c(=O)n3ccccc23)CC1`, the remaining binding was 81% (cell-free assay, competition with immobilised ligand; 1 µM).
The remaining binding of `c1cnn2ncc(-c3ccnc(N4CCC45COC5)n3)c2c1` is reported as 31% (binding; 1 µM).
